Assay results reported in ChEMBL document CHEMBL4334465, “SAR Studies on Aromatic Acylhydrazone-Based Inhibitors of Fungal Sphingolipid Synthesis as Next-Generation Antifungal Agents” (J Med Chem, 2019).
In brackets after ≈: the same amount, converted by molar mass. Activity calls are given as the source filed them. No cut-off for these calls is given here.

Experiments:
Cryptococcus neoformans [1] = test: Antifungal activity against Cryptococcus neoformans H99 infected in CBA/J mouse assessed as increase in survival at 1.2 mg/kg, ip; format: functional, organism-based; settings: var grubii H99
Cryptococcus neoformans [2] = test: Fungicidal activity against Cryptococcus neoformans H99 measured up to 96 hrs by time-kill assay; format: functional, organism-based; settings: var grubii H99
How it was run: (§1)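 Overnight C. neoformans washed in PBS and resuspended in HEPES-buffered YNB, pH 7.4. 2 × 10⁴ cells exposed to a range of drug concentrations in 10 mL with 0.5% DMSO final, at 37°C, 5% CO₂, shaking at 200 rpm. Aliquots sampled over 96 h, diluted and plated on YPD; CFU counted after 48 h at 30°C.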

Candida parapsilosis [3] = test: Antifungal activity against Candida parapsilosis assessed as FICI in presence of voriconazole; format: functional
How it was run: (§2)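 Checkerboard combination scored by fractional inhibitory concentration index. Acylhydrazone serially diluted 16 to 0.015 μg/mL (11 dilutions). Partner drug in seven dilutions: fluconazole 12 to 0.19 μg/mL, amphotericin B 5 to 0.078 μg/mL, caspofungin, itraconazole or voriconazole 8 to 0.007 μg/mL.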

[Candida] auris [4] = Antifungal activity against Candida auris assessed as FICI in presence of itraconazole; format: functional, Candidozyma auris; how it was run: as §2
[Candida] auris [5] = Antifungal activity against Candida auris assessed as FICI in presence of caspofungin; format: functional, Candidozyma auris; how it was run: as §2
A549 = test: Cytotoxicity against human A549 cells after 24 to 48 hrs by MTT assay; format: functional; settings: read-out: LD50 (the source's name)
How it was run: (§3)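 A549 and HepG2 kept in DMEM with 10% FBS and 1% pen-strep. At passage 7, seeded at 10⁵ cells/well and allowed to adhere 14 h. Compound added at 0.03–128 μg/mL, untreated wells as controls. Incubation 37°C, 5% CO₂ for 24 or 48 h. MTT (5 mg/mL in PBS) added for 4 h, formazan dissolved in DMSO, OD570.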

Candida albicans [6] = test: Antifungal activity against Candida albicans assessed as FICI in presence of caspofungin; format: functional; how it was run: as §2
Candida albicans [7] = test: Antifungal activity against Candida albicans measured after 24 to 72 hrs; format: functional
How it was run: (§4)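 Modified CLSI broth microdilution with inoculum per M27A3. Compounds were serially diluted 32 to 0.03 μg/mL. Media: C. neoformans in HEPES-buffered YNB without amino acids (pH 7.0, 2% glucose); Candida strains in YNB without ammonium sulfate or amino acids plus 1% asparagine (pH 7.0, 2% glucose); A. fumigatus in RPMI (pH 7.0, 2% glucose).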

Candida albicans [8] = test: Antifungal activity against Candida albicans assessed as FICI in presence of fluconazole; format: functional; how it was run: as §2
Pichia kudriavzevii [9] = test: Antifungal activity against Candida krusei 6258 assessed as FICI in presence of itraconazole; format: functional; how it was run: as §2
Aspergillus fumigatus [10] = test: Antifungal activity against Aspergillus fumigatus assessed as FICI in presence of fluconazole; format: functional; how it was run: as §2
Cryptococcus neoformans [11] = test: Antifungal activity against Cryptococcus neoformans H99 assessed as FICI in presence of fluconazole; format: functional, var grubii H99; how it was run: as §2
Cryptococcus neoformans [12] = test: Fungicidal activity against Cryptococcus neoformans H99 measured after 72 hrs by time-kill assay; format: functional, var grubii H99; how it was run: as §1
Candida parapsilosis [13] = test: Antifungal activity against Candida parapsilosis measured after 24 to 72 hrs; format: functional; settings: Lodderomyces parapsilosis; how it was run: as §4
Pichia kudriavzevii [14] = test: Antifungal activity against fluconazole-resistant Candida krusei assessed as FICI in presence of itraconazole; format: functional
How it was run: (§5)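 Checkerboard in 96-well plate. Test compound diluted 16 to 0.015 μg/mL (11 dilutions) against the partner drug in seven dilutions: fluconazole 12 to 0.19 μg/mL, caspofungin, itraconazole or voriconazole 8 to 0.007 μg/mL. Fractional inhibitory concentration index (FICI) calculated from the combinations.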

[15] = Selectivity index, ratio of LD50 for human HepG2 cells to MIC80 for Cryptococcus neoformans H99; format: toxicity; settings: read-out: Selectivity Index
How it was run: (§6)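 SI = LD₅₀/MIC₈₀. Cytotoxicity: A549 or HepG2 cells (DMEM, 10% FBS, passage 7, 10⁵ cells/well) adhered 14 h, then exposed to 0.03–128 μg/mL for 24 or 48 h at 37°C, 5% CO₂; MTT 4 h, formazan dissolved in DMSO, read at 570 nm. MIC₈₀ against C. neoformans from broth microdilution in HEPES-buffered YNB, pH 7.0.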

Pichia kudriavzevii [16] = test: Antifungal activity against Candida krusei 6258 assessed as FICI in presence of fluconazole; format: functional; how it was run: as §2
[Candida] auris [17] = Antifungal activity against Candida auris assessed as FICI in presence of fluconazole; format: functional, Candidozyma auris; how it was run: as §2
Pichia kudriavzevii [18] = test: Antifungal activity against fluconazole-resistant Candida krusei assessed as FICI in presence of caspofungin; format: functional; how it was run: as §5
[19] = Selectivity index, ratio of LD50 for human A549 cells to MIC80 for Cryptococcus neoformans H99; format: toxicity; settings: read-out: Selectivity Index; how it was run: as §6
Candida albicans [20] = test: Antifungal activity against Candida albicans assessed as FICI in presence of itraconazole; format: functional; how it was run: as §2
[Candida] auris [21] = Antifungal activity against Candida auris assessed as FICI in presence of voriconazole; format: functional, Candidozyma auris; how it was run: as §2
Cryptococcus neoformans [22] = test: Antifungal activity against Cryptococcus neoformans H99 assessed as FICI in presence of voriconazole; format: functional, var grubii H99; how it was run: as §2
Pichia kudriavzevii [23] = test: Antifungal activity against fluconazole-resistant Candida krusei assessed as FICI in presence of fluconazole; format: functional; how it was run: as §5
Aspergillus fumigatus [24] = test: Antifungal activity against Aspergillus fumigatus assessed as FICI in presence of voriconazole; format: functional; how it was run: as §2
Candida parapsilosis [25] = test: Antifungal activity against Candida parapsilosis assessed as FICI in presence of caspofungin; format: functional; how it was run: as §2
HepG2 = test: Cytotoxicity against human HepG2 cells after 24 to 48 hrs by MTT assay; format: functional; settings: read-out: LD50 (the source's name); how it was run: as §3
Cryptococcus neoformans [26] = test: Antifungal activity against Cryptococcus neoformans H99 assessed as FICI in presence of amphotericin B; format: functional, var grubii H99; how it was run: as §2
Candida albicans [27] = test: Antifungal activity against Candida albicans assessed as FICI in presence of voriconazole; format: functional; how it was run: as §2
Cryptococcus neoformans [28] = test: Antifungal activity against Cryptococcus neoformans H99 measured after 24 to 72 hrs; format: functional; settings: var grubii H99; how it was run: as §4
Candida parapsilosis [29] = test: Antifungal activity against Candida parapsilosis assessed as FICI in presence of fluconazole; format: functional; how it was run: as §2
Pichia kudriavzevii [30] = test: Antifungal activity against Candida krusei measured after 24 to 72 hrs; format: functional
How it was run: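 MIC by modified CLSI broth microdilution. Candida strains grown in YNB without ammonium sulfate or amino acids with 1% asparagine, pH 7.0, 2% glucose. Inoculum per CLSI M27A3. Compound serially diluted 32 to 0.03 μg/mL. Incubation 37°C, 5% CO₂, 24–72 h, then OD450. MIC80 taken as the lowest concentration giving 80% growth inhibition versus untreated control.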

Cryptococcus neoformans [31] = test: Antifungal activity against Cryptococcus neoformans H99 assessed as FICI in presence of itraconazole; format: functional, var grubii H99; how it was run: as §2
Pichia kudriavzevii [32] = test: Antifungal activity against Candida krusei 6258 assessed as FICI in presence of voriconazole; format: functional; how it was run: as §2
Pichia kudriavzevii [33] = test: Antifungal activity against fluconazole-resistant Candida krusei assessed as FICI in presence of voriconazole; format: functional; how it was run: as §5
Candida parapsilosis [34] = test: Antifungal activity against Candida parapsilosis assessed as FICI in presence of itraconazole; format: functional; how it was run: as §2
Pichia kudriavzevii [35] = test: Antifungal activity against Candida krusei 6258 assessed as FICI in presence of caspofungin; format: functional; how it was run: as §2
Aspergillus fumigatus [36] = test: Antifungal activity against Aspergillus fumigatus assessed as FICI in presence of itraconazole; format: functional; how it was run: as §2
Aspergillus fumigatus [37] = test: Antifungal activity against Aspergillus fumigatus measured after 24 to 72 hrs; format: functional; how it was run: as §4
[Candida] auris [38] = Antifungal activity against Candida auris measured after 24 to 72 hrs; format: functional; settings: Candidozyma auris; how it was run: as §4

For O=C(N/N=C/c1cc(Br)cc(Br)c1O)c1ccc(Br)cc1, the Activity (Cryptococcus neoformans [1]) was “Active”.

In the case of O=C(N/N=C/c1ccc(Br)cc1O)c1ccc(Br)cc1Br, the Activity (Cryptococcus neoformans [2]) is reported as “Dose-dependent effect”, the “fractional inhibitory concentration index (FICI)” value (Candida parapsilosis [3]) is reported as 0.076 and the “fractional inhibitory concentration index (FICI)” value ([Candida] auris [4]) is reported as 0.508. For the same compound, the “fractional inhibitory concentration index (FICI)” value ([Candida] auris [5]) was 2, the CC50 (A549) was 64 µg/mL (≈ 134 µM) and the “fractional inhibitory concentration index (FICI)” value (Candida albicans [6]) was 0.502. The MIC80 (Candida albicans [7]) was > 16 µg/mL, the “fractional inhibitory concentration index (FICI)” value (Candida albicans [8]) was 0.625 and the “fractional inhibitory concentration index (FICI)” value (Pichia kudriavzevii [9]) was 1.063. The “fractional inhibitory concentration index (FICI)” value (Aspergillus fumigatus [10]) was 2, the “fractional inhibitory concentration index (FICI)” value (Cryptococcus neoformans [11]) was 0.065 and the MFC100 (Cryptococcus neoformans [12]) was 0.06 µg/mL (≈ 0.126 µM). The MIC80 (Candida parapsilosis [13]) was 8 µg/mL (≈ 16.8 µM), the “fractional inhibitory concentration index (FICI)” value (Pichia kudriavzevii [14]) was 0.252 and the selectivity ratio [15] was 2130. For the same compound, the “fractional inhibitory concentration index (FICI)” value (Pichia kudriavzevii [16]) was 2, the “fractional inhibitory concentration index (FICI)” value ([Candida] auris [17]) was 2 and the “fractional inhibitory concentration index (FICI)” value (Pichia kudriavzevii [18]) was 2. For the same compound, the selectivity ratio [19] was 1070, the “fractional inhibitory concentration index (FICI)” value (Candida albicans [20]) was 0.128 and the “fractional inhibitory concentration index (FICI)” value ([Candida] auris [21]) was 1.016. The “fractional inhibitory concentration index (FICI)” value (Cryptococcus neoformans [22]) was 0.072, the “fractional inhibitory concentration index (FICI)” value (Pichia kudriavzevii [23]) was 2 and the “fractional inhibitory concentration index (FICI)” value (Aspergillus fumigatus [24]) was 0.515. The “fractional inhibitory concentration index (FICI)” value (Candida parapsilosis [25]) was 2, the CC50 (HepG2) was 128 µg/mL (≈ 268 µM) and the “fractional inhibitory concentration index (FICI)” value (Cryptococcus neoformans [26]) was 0.086. The “fractional inhibitory concentration index (FICI)” value (Candida albicans [27]) was 0.256, the MIC80 (Cryptococcus neoformans [28]) was 0.06 µg/mL (≈ 0.126 µM) and the “fractional inhibitory concentration index (FICI)” value (Candida parapsilosis [29]) was 1.002. For the same compound, the MIC80 (Pichia kudriavzevii [30]) was > 16 µg/mL, the “fractional inhibitory concentration index (FICI)” value (Cryptococcus neoformans [31]) was 0.072 and the “fractional inhibitory concentration index (FICI)” value (Pichia kudriavzevii [32]) was 1.25. For the same compound, the “fractional inhibitory concentration index (FICI)” value (Pichia kudriavzevii [33]) was 0.281, the “fractional inhibitory concentration index (FICI)” value (Candida parapsilosis [34]) was 0.124 and the “fractional inhibitory concentration index (FICI)” value (Pichia kudriavzevii [35]) was 2. For the same compound, the “fractional inhibitory concentration index (FICI)” value (Aspergillus fumigatus [36]) was 0.484, the MIC80 (Aspergillus fumigatus [37]) was > 16 µg/mL and the MIC80 ([Candida] auris [38]) was > 16 µg/mL.
